Tested on: MS2 coat protein
Assay: apparent Kd, MS2 coat protein; higher = weaker binding; RNA-MaP array; FMN 200 µM where present
In short: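 Designs were transcribed by stalled E. coli RNA polymerase on Illumina sequencing-chip clusters. They were titrated with SNAP-549-labelled MS2 coat protein from 0.7 or 1.5 nM, doubling to 3 µM, in 100 mM Tris-HCl pH 7.5, 80 mM KCl, 4 mM MgCl2, BSA, DTT, yeast tRNA and Tween-20, without and then with constant ligand. The apparent Kd is the median of filtered per-cluster fits after normalisation of green signal to red-channel RNA signal and control-cluster median Fmax.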

[1] = designed as: ON switch for flavin mononucleotide, no ligand
[2] = ligand present: flavin mononucleotide, designed as: ON switch for flavin mononucleotide
[3] = designed as: OFF switch for flavin mononucleotide, no ligand
[4] = ligand present: flavin mononucleotide, designed as: OFF switch for flavin mononucleotide

## GCCAUCAUAUGAGGAUAUGACACCGAAACGGUGUCAGAAGGCAUGUCGAUAGACAUGAGGAUCACCCAUGUUUACAUGAUGGCA
[1]
  apparent Kd: 91.5 nM
[2]
  apparent Kd: 20.7 nM

## CUCGUGUAAGGAUAUACGAGUCACGGAAAUAAACCGUGAAGGUAGAAGGUACAUGAGGAUCACCCAUGUAAAAC
[3]
  apparent Kd: 40 nM
[4]
  apparent Kd: 347 nM

## UGUUGUAUUACAGGAUAUCUAGUAAUUUUAUUUAGAGAAGGGUAUUCACAUGAGGAUCACCCAUGUAUAUACGAGGAAGUUGUG
[1]
  apparent Kd: 37 nM
[2]
  apparent Kd: 39.7 nM

## GCAAGGCAUGUAGGAUAUCGAGCUCAAAGAGCUCGAGAAGGACAUGAGGAUCACCCAUGUGCUCACAGACAGUGAGCGCCUUGC
[3]
  apparent Kd: 18.4 nM
[4]
  apparent Kd: 44.4 nM

## CAGGAGAACACAGGAUAUCCGUAAAACAUGAGGAUCACCCAUGUUUGUGGCCCGCCAGGGCUGACGGAGAAGGGUGACUCGCAC
[1]
  apparent Kd: 6.69 nM
[2]
  apparent Kd: 5.61 nM

## CCUGAGUGUCUAGGAUAUGCAUACCCGAGCUUUGCAGAAGGAGACAUGAGGAUCACCCAUGUGGACUUGGCAGGUCUCGCACCA
[3]
  apparent Kd: 5.91 nM
[4]
  apparent Kd: 7.59 nM

## UAGUGAUUGCAAGGAUAUGCUUAUGUUUAAUUUUUUUUAAUAUCUAACAUGAGGAUCACCCAUGUGCAGAAGGUGCUUGAUUUG
[1]
  apparent Kd: 66.1 nM
[2]
  apparent Kd: 58.7 nM

## AGAAACUACGAGAAGGACAAAAAAGGUGCCGCAAACAUGAGGAUCACCCAUGUAGGAUAUCGUAGUUUCAGGAUCGUGAGAUCA
[3]
  apparent Kd: 16.5 nM
[4]
  apparent Kd: 98.3 nM

## UUGGACGUCGUAGGAUAGGUAGGAUAUUCCUACAUGAGGAUCACCCAUGUUGACAUGGAAGAAGGACAGAAGGACGAUGUCCAU
[1]
  apparent Kd: 142 nM
[2]
  apparent Kd: 5.7 nM

## UCGUCCAUGUCAGGAUAUGGCGGUAAAGAAAGGCUAGAAGGGACAUGAGGAUCACCCAUGUGCUCUUACGUGCACGGGCUGCGC
[3]
  apparent Kd: 6.47 nM
[4]
  apparent Kd: 8.18 nM

## CGAUAACAUAGUUAUCCGUAGCGAACAUGAGGAUCACCCAUGUAGGAUAUGUUACUAAACUAGUAACAGAAGGACAUGAGUCUU
[3]
  apparent Kd: 34.9 nM
[4]
  apparent Kd: 263 nM

## UUAAAUUAGUAGAAGGACGGAGAGUAUAAAGUCGUAGGAUAUACAUAAGACAUGAGGAUCACCCAUGUAAGUUUGUGAGGUAUG
[3]
  apparent Kd: 14.8 nM
[4]
  apparent Kd: 15.3 nM

## GGAUUACAUGAGGAUCACCCAUGUGAGGAUAUCGAUGUCCUCAAUCAAGUGCGGGACUCGAGAAGGCACUUGGA
[3]
  apparent Kd: 70.3 nM
[4]
  apparent Kd: 30.9 nM

## AGUCGGAGCAGAGGAUAUACAUGAGGAUCACCCAUGUAAUAAAGUGAAGCCUGGAAACAGGCAAUGUAGAAGGCUGCUCCGACA
[3]
  apparent Kd: 28.1 nM
[4]
  apparent Kd: 232 nM

## CAAAGGUGAGGAUAUGCAUAACUAUGACGAAAGUCAUAAACACAUGAGGAUCACCCAUGUAGAAGGCACCACAA
[3]
  apparent Kd: 23.9 nM
[4]
  apparent Kd: 18.3 nM

## GGUUGGCGAGGAUAUACAUGAGGAUCACCCAUGUGGUCCUGUGGCUGAUCUUGCCUUUGUAGAAGGCGCAAAUC
[3]
  apparent Kd: 18.5 nM
[4]
  apparent Kd: 37.8 nM

## CGCUAGGAUGGGUCUAAUGGACCUCAGGAUAUGCUUGUACAUGAGGAUCACCCAUGUAACAUUGUGCAGAAGGGAGGAUCCACG
[1]
  apparent Kd: 8.82 nM
[2]
  apparent Kd: 4.57 nM

## CAGUACUGAGGAUAUACAUGAGGAUCACCCAUGUGUUCCAGCUAGGAAACUAGCAAAAGUAGAAGGCAGUUCUG
[3]
  apparent Kd: 20.2 nM
[4]
  apparent Kd: 182 nM

## GAUGGACAUGAGGAUCACCCAUGUCAGGAUAUUGUUUGUGGCUAGUUUUGGUUACGGGCGAGAAGGGACUCGUC
[3]
  apparent Kd: 22.6 nM
[4]
  apparent Kd: 20.7 nM

## GUCGAGUGAGGAUAUGGUGAGUAGUGCCUGAGCGCUGCUCACCAGAAGGCACAUGAGGAUCACCCAUGUAUGUC
[3]
  apparent Kd: 13.7 nM
[4]
  apparent Kd: 20.7 nM

## GGAGCCGGUACUGAGGAUAUUCAUAUUAAAACAUGAGGAUCACCCAUGUAGGCCAGAAGGCCUUGGGAGAAGGCGGACCAGCUCG
[1]
  apparent Kd: 463 nM
[2]
  apparent Kd: 32.8 nM

## GUAGCAUACCAAGGAUAUUCAUAUAAUAAGUAAACAUGAGGAUCACCCAUGUAGUGAGAGCCUUGGGAGAAGGUGGAAUGCUAC
[1]
  apparent Kd: 16.6 nM
[2]
  apparent Kd: 18.3 nM

## CUUUUGUGAGGAUAUCAGUAGUAUAAAAAUAAAAUUACUACUGAGAAGGCACAUGAGGAUCACCCAUGUUCCUC
[3]
  apparent Kd: 39 nM
[4]
  apparent Kd: 226 nM

## UGUCGGAGCAGAGGAUAUACAUGAGGAUCACCCAUGUAAGAAAGUGAAGCCUGGAAACAGGCAAUGUAGAAGGCUGCUCCGACA
[3]
  apparent Kd: 12.4 nM
[4]
  apparent Kd: 86.3 nM

## AAUAUUUAUUGAGGAUAUUCAUACACUGUAUACGGAGAAGGCAAUCAAUCAUGAGGACAUGAGGAUCACCCAUGUUGUGACCAU
[1]
  apparent Kd: 10.7 nM
[2]
  apparent Kd: 9.69 nM

## AUCCGACAUGAGGAUCACCCAUGUCAGGAUAUGGACUGACACCCAAAGGGUGGAGGAACCAGAAGGGACUGGGC
[3]
  apparent Kd: 36 nM
[4]
  apparent Kd: 68.1 nM

## AAUGUUUGAUUCCACUUAUACAUGAGGAUCACCCAUGUUAUCGAGGAUAUGCAUUAGAGUGUUUAGCAGAAGGCGAUGUAAUUU
[3]
  apparent Kd: 6.74 nM
[4]
  apparent Kd: 17.5 nM

## CCGGGCGGUUUGCCCACACUGUCACAGGAUAUGCCCAAAACAUGAGGAUCACCCAUGUCAAAUACGCAGAAGGGUGAUCGGAAA
[1]
  apparent Kd: 55.8 nM
[2]
  apparent Kd: 37 nM

## UGUCUAUAUGAAGGAUAUCUAAGCAUAAACCGUAGAGAAGGUCAAUAGUACAUGAGGAUCACCCAUGUUAGAAUUGAAGGGUUU
[3]
  apparent Kd: 17.6 nM
[4]
  apparent Kd: 23.2 nM

## GCAGCACAAUAUUACAUGAGGAUCACCCAUGUCGAUUGUUAUGAGGAUAUGCAUCGUAUGAAGUUGCAGAAGGCAUUGUGCUGC
[1]
  apparent Kd: 9.4 nM
[2]
  apparent Kd: 6.09 nM

## GGUACCAACACAGGAUAUCCUAUCCUUUGGGUAGGAGAAGGGUGAAACAUGAGGAUCACCCAUGUGGUGCCAGGGCGUGAGCCC
[1]
  apparent Kd: 1230 nM
[2]
  apparent Kd: 206 nM

## AUCUUCGGAGGAUAUUCUCCGUCACACAUGAGGAUCACCCAUGUCAUUCGAAUGGGUUCGGAAGAAGGUCGAAGGU
[3]
  apparent Kd: 236 nM
[4]
  apparent Kd: 171 nM

## ACGCCCUGAGGAUAUCUUAUGCCGCACAUGAGGAUCACCCAUGUUCUCCUCCGGGCUCCGAGAGAAGGCAGGCCCA
[3]
  apparent Kd: 8.82 nM
[4]
  apparent Kd: 10.2 nM

## CCUUGACAUGAGGAUCACCCAUGUGAGGAUAUAGAAUACUUCAUACACUGACCUCCUUCUAGAAGGCACAUCUC
[3]
  apparent Kd: 15.3 nM
[4]
  apparent Kd: 15.1 nM

## AACGAUCUAGGAUAUACAUGAGGAUCACCCAUGUAAGAGCCCAAACCAGGCUCCCUCUGUAGAAGGAGGUCAAA
[4]
  apparent Kd: 50.9 nM

## CACCGUUACCGAGGAUAUCGUACAUGAGGAUCACCCAUGUAAUAAAUGAGAAUUUCGGAUGUAUGCGAGAAGGCGGGAAUCGGC
[3]
  apparent Kd: 34.1 nM
[4]
  apparent Kd: 29.8 nM

## UUAUUUAUGCAAGGAUAUCAAUUAUAUAGACGUCCUACAUGAGGAUCACCCAUGUUUAGUUUUUUUGAGAAGGUGCAUUGUCGG
[1]
  apparent Kd: 43.1 nM
[2]
  apparent Kd: 31.1 nM

## ACUAAUAAGUGAGGAUAUACAUAAUUCAUAUCAGUAGAAGGCACAAUCCUCUUUACAUGAGGAUCACCCAUGUUAUAUAUAUAA
[3]
  apparent Kd: 73.8 nM
[4]
  apparent Kd: 194 nM

## UUUAUAAAUUAGAAGGCGAGAUGAAUUACAAUAGACAUGAGGAUCACCCAUGUGUAUUCAUGUCUUGAGGAUAUAGUCAUAUAU
[1]
  apparent Kd: 118 nM
[2]
  apparent Kd: 58.1 nM

## GUAGCAUACAGAGGAUAUCUUAACCGGAAACGGACAUGAGGAUCACCCAUGUGGCGAAAGCCUAGGGAGAAGGCUGAAUGCUAC
[1]
  apparent Kd: 10.2 nM
[2]
  apparent Kd: 11.1 nM

## CGUUUUUAUGUAGGAUAUGCUUGUGGUAAGAUAGCAGAAGGACAUGAGGAUCACCCAUGUUAAUGAUAGAGAUUUUAUGUUGCG
[3]
  apparent Kd: 37.9 nM
[4]
  apparent Kd: 50.2 nM

## CUUUCGUUAGCAGGAUAUGGACAGGCCUGUCCGUCUUGAGUCAGUAACAUGAGGAUCACCCAUGUCCAGAAGGGCUCGAAGGGA
[3]
  apparent Kd: 17.7 nM
[4]
  apparent Kd: 32.4 nM

## AUCAGCACGUGAGGAUAUGCGUUACUGCGAAAGCAGUACGGUAAGAUCACAUGAGGAUCACCCAUGUAGAAGGCACGAGCUGAU
[3]
  apparent Kd: 16.6 nM
[4]
  apparent Kd: 36.9 nM

## GUGUACAGAGGAUAUAUAUGAGCAUGGAAACAUGCAAGAUCACAUGAGGAUCACCCAUGUAGAAGGCUGUACAC
[3]
  apparent Kd: 88.4 nM
[4]
  apparent Kd: 541 nM

## GGAGAACAUGAGGAUCACCCAUGUGAGCGGUAGCUAGGAUAUGCGGGAAGGAAGAGAGAAGCAGAAGGAGUCGGUA
[1]
  apparent Kd: 36.1 nM
[2]
  apparent Kd: 22.9 nM

## UUGGACGUCGUAGGAUAUGUAGGAUUCUCCUACAUGAGGAUCACCCAUGUUGACAUGGAGGACGGACAGAAGGACGGUGUCCAU
[1]
  apparent Kd: 14.1 nM
[2]
  apparent Kd: 5.64 nM

## CACGGAUGAUCAGGAUAUGCUAAAGCAGGCUGACAUGAGGAUCACCCAUGUCCCAGAAACUGUGGGCAGAAGGGAUGUAAUGUU
[1]
  apparent Kd: 49.8 nM
[2]
  apparent Kd: 12.2 nM

## UAGAAGUCAGGAUAUCCAUGGCGGCACUUGCGUGGUGGCGUGGAGAAGGGACAUGAGGAUCACCCAUGUAAAGU
[3]
  apparent Kd: 53.3 nM
[4]
  apparent Kd: 48.5 nM

## AGUAACAGAGGAUAUACUGUUUUAUGUGUUUGUUAUUUUAAACAUGAGGAUCACCCAUGUAGAAGGCUGAAUGA
[3]
  apparent Kd: 27.1 nM
[4]
  apparent Kd: 25.3 nM

## ACAUGAGGAUCACCCAUGUGGACAUAGGAUAUUGGUGGUCAGGCGUGUUAUACAGGAUAGGUCUGCGAGAAGGGUGUGCGUUGC
[1]
  apparent Kd: 84.9 nM
[2]
  apparent Kd: 75 nM

## GCGUAAGUCACAGGAUAUCCAACAUGAGGAUCACCCAUGUAAAAGUGCCGCACUAGAAUGCGACUGGAGAAGGGUGAUUCGUCG
[1]
  apparent Kd: 50.3 nM
[2]
  apparent Kd: 27.5 nM

## AGUGACUACGUAGGAUAUUAAUUCAUGGACUACAUGAGGAUCACCCAUGUUUAUUUAACAUCAGCUGAGAAGGACGUGGUCACA
[1]
  apparent Kd: 28.1 nM
[2]
  apparent Kd: 10.6 nM

## CCAGUGUAAGGAUAUGACAAUGGUAUCUUCGGAUACCAUUGUCAGAAGGUACAUGAGGAUCACCCAUGUAACAC
[3]
  apparent Kd: 16.6 nM
[4]
  apparent Kd: 26.5 nM

## AGGAAACAUGAGGAUCACCCAUGUAAAAAAGUGGGAGGAUAUACUAGAAGAAACAAAAUAGUAGAAGGCCUAAAAA
[1]
  apparent Kd: 47.3 nM
[2]
  apparent Kd: 24.9 nM

## GACUAGGCAGGAUAUACAUGAGGAUCACCCAUGUGUCUGCGUUAAGCACGUGAAGACGGUAGAAGGGCCUUCAC
[3]
  apparent Kd: 11.6 nM
[4]
  apparent Kd: 13.5 nM
